The source of these data is ChEMBL document CHEMBL3286295, “Discovery of HDAC inhibitors with potent activity against multiple malaria parasite life cycle stages” (Eur J Med Chem, 2014).

Each structure is given as a SMILES string. Calls of active or inactive are those of the source. No cut-off for these calls is given here.

For orientation: IC50 means the concentration at which inhibition is half-maximal. In general, inhibition refers to the percentage by which the read-out fell short of the control.

Data set [1] in a line: Selectivity index, ratio of IC50 for human HepG2 cells to IC50 for exo-erythrocytic form of Plasmodium berghei.
The subject of a further data set is Plasmodium berghei. The data set is described as follows: Antimalarial activity against exo-erythrocytic form of Plasmodium berghei infected in human HepG2 cells after 48 hrs. In kind it is functional, organism-based. As to conditions: HepG2, 48 h. The essentials:
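HepG2-A16-CD81EGFP cells seeded 20–26 h before infection and given compound 18 h before infection (0.5% final DMSO). Infected with 1×10^3 luciferase-expressing P. berghei sporozoites per well, spun 3 min at 330xg, 37°C, then incubated 48 h at 37°C in 5% CO2. Read by luminescence. IC50 by four-parameter variable-slope nonlinear regression.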

Data set [2] deals with Plasmodium falciparum. The data set is described as follows: Antimalarial activity against late stage gametocyte stage of Plasmodium falciparum NF54 after 72 hrs. Format: functional, organism-based. As to conditions: NF54, 72 h. The essentials:
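Stage IV gametocytes of NF54-pfs16-GFP, magnetically isolated day 8 post induction, 33,000 per well. Incubated 72 h with compound under 5% CO2/5% O2/80% N2, then overnight with Mitotracker Red CM-H2XRos (0.07 ug/ml). IC50 by sigmoidal variable-slope fit, mean ±SD, two experiments in duplicate.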

The test system of data set [3] is Plasmodium falciparum. The data set is described as follows: Antimalarial activity against asexual blood stage of Plasmodium falciparum 3D7 infected in human serum assessed as [3H]hypoxanthine incorporation incubated for 48 hrs prior to 3H]hypoxanthine addition measured after 24 hrs by liquid scintillation counting analysis. Format: functional, organism-based. The note with it: 3D7, Serum. The essentials: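 Synchronous ring-stage parasites (0.25% parasitaemia, 2.5% haematocrit) in RPMI 1640 with 10% heat-inactivated human serum, exposed to serially diluted compound for 48 h at 37°C. [3H]-hypoxanthine (0.5 μCi/well) then added for a further 24 h and counted by liquid scintillation. Inhibition is relative to 0.5% DMSO controls. IC50 by log-linear interpolation, mean (±SD) of three independent experiments, each in triplicate wells.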

Data set [4] can be described thus: Selectivity index, ratio of IC50 for human HepG2 cells to IC50 for asexual blood stage of Plasmodium falciparum 3D7.
The test system of the next data set is HepG2. The data set is described as follows: Cytotoxicity against human HepG2 cells after 48 hrs. Format: ADME, cell-based. As to conditions: HepG2, 48 h.
The test system of data set [5] is Plasmodium falciparum 3D7. The experiment in a line: Inhibition of HDAC in Plasmodium falciparum 3D7 trophozoites assessed as histone H4 hyperacetylation level at 500 nM after 3 hrs by Western blotting analysis relative to control. The method, boiled down:
(§1)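 Synchronous trophozoite-stage 3D7 parasites incubated 3 h with 500 nM compound or 0.05% DMSO vehicle. Vehicle samples taken at 0 and 3 h. Saponin lysis and PBS washing, then 15% SDS-PAGE and immunoblotting. Anti-RAP2 monoclonal used as loading control; infrared fluorescent secondary detection.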
(Immunoblotting shows a protein as a band on a membrane.)

Data set [6] in a line: Selectivity index, ratio of IC50 for human HepG2 cells to IC50 for late stage gametocyte stage of Plasmodium falciparum NF54. In kind it is toxicity, cell-based. As to conditions: read-out: Ratio IC50.
Data set [7] relates to Plasmodium falciparum. The experiment in a line: Inhibition of histone deacetylase in Plasmodium falciparum nuclear lysates at 1 uM by fluorescence assay. The method, boiled down: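 Nuclear protein lysates prepared from trophozoite-stage P. falciparum with a nuclear extraction kit, tested at 1 μM compound in a fluorometric HDAC assay kit. Percent inhibition vs controls, mean (±SD) of two independent assays, each in duplicate.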

Data set [8] relates to Plasmodium falciparum. The data set is described as follows: Inhibition of Plasmodium falciparum recombinant histone deacetylase1 using HDAC substrate 3 as substrate at 1 uM by fluorescence assay. The method, boiled down:
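Recombinant PfHDAC1 tested at 1 μM compound in a fluorometric HDAC assay kit with Fluorogenic HDAC substrate 3. Percent inhibition vs controls, mean (±SD) of two independent assays, each in duplicate.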

Data set [9] deals with Plasmodium falciparum 3D7. The data set is described as follows: Inhibition of HDAC in Plasmodium falciparum 3D7 trophozoites assessed as histone H3 hyperacetylation level at 500 nM after 3 hrs by Western blotting analysis relative to control. The method, boiled down: as §1

With `O=C1C(O)=C([C@H]2CC[C@H](c3ccc(Cl)cc3)CC2)C(=O)c2ccccc21` [ATOVAQUONE], in data set [1], the selectivity ratio was greater than 64100. In the data set on Plasmodium berghei, this molecule displayed an IC50 of 0.00016 µM.

In the data set on Plasmodium falciparum [2], `COc1ccc2nc3cc(Cl)ccc3c(Nc3cc(CN4CCCC4)c(O)c(CN4CCCC4)c3)c2n1` [PYRONARIDINE] returned an IC50 of 2.7 µM.

As for `CCOc1ccc(C(=O)NOCCCCCC(=O)NO)cc1`, the figures for the selectivity ratio in data set [1] and in [4] were 6 and 33, respectively. For the same molecule, the IC50 with Plasmodium falciparum [3] was found to be 0.23 µM; with Plasmodium berghei, 1.37 µM; with HepG2, 7.68 µM.

Regarding `Cc1ccc(C(=O)NOCCCCCC(=O)NO)cc1C`, the inhibition entry in [5] and in [9] was “Active” in each case. For the same molecule, the selectivity ratio in [1] turned out to be 10; in [6] it was 13; in data set [4], 27. In addition, the IC50 in the data set on Plasmodium falciparum [3] was 0.12 µM; with Plasmodium berghei, 0.31 µM; with Plasmodium falciparum [2], 0.25 µM; with HepG2, 3.24 µM. For the same molecule, the inhibition with Plasmodium falciparum [7] was found to be 93.3%; in the data set with Plasmodium falciparum [8] it was 82.6%.

As to `Cc1ccc(C(=O)NOCCCCCC(=O)NO)cc1`, the selectivity ratio in data set [1] was found to be 11; in data set [4], 55. Moreover, the IC50 in the data set with Plasmodium falciparum [3] amounted to 0.22 µM; in the data set on Plasmodium berghei it was 1.14 µM; in the data set on HepG2, 12.1 µM.

Take `CCN(CC)CCCC(C)Nc1ccnc2cc(Cl)ccc12` (centres undefined) [CHLOROQUINE]: the half-maximal inhibitory concentration (IC50) in the data set on Plasmodium berghei and with HepG2 was greater than 10 µM throughout.

For `O=C(CCCCCONC(=O)c1ccccc1F)NO`, the selectivity ratio in data set [1] was determined as 7; in [4] it was 12. Besides, the IC50 was 0.73 µM in the data set with Plasmodium falciparum [3], 1.25 µM in the data set on Plasmodium berghei, greater than 120 µM in the data set with Plasmodium falciparum [2] and 9.1 µM in the data set with HepG2.

With `Cc1cccc(C(=O)NOCCCCCC(=O)NO)c1`, the inhibition entry in data set [5] and in data set [9] was “Active” each time. In addition, the selectivity ratio in [1] turned out to be 7; in data set [6] it was 11; in data set [4], 25. The IC50 in the data set with Plasmodium falciparum [3] amounted to 0.19 µM; with Plasmodium berghei, 0.66 µM; in the data set on Plasmodium falciparum [2], 0.43 µM; in the data set on HepG2, 4.69 µM. Moreover, the inhibition with Plasmodium falciparum [7] was found to be 73.9%; with Plasmodium falciparum [8] it was 75.5%.

In the case of `Cc1cc(C)cc(C(=O)NOCCCCCC(=O)NO)c1`, the inhibition result in data set [5] and in data set [9] was “Active” each time. Further, the selectivity ratio was determined as 8 in data set [1], 4 in data set [6] and 13 in data set [4]. In addition, the IC50 in the data set with Plasmodium falciparum [3] is 0.1 µM; in the data set on Plasmodium berghei, 0.16 µM; in the data set on Plasmodium falciparum [2], 0.33 µM; with HepG2, 1.26 µM. The inhibition in the data set with Plasmodium falciparum [7] came to 58.6%; in the data set with Plasmodium falciparum [8], 73.8%.

For `CC(C)Oc1ccc(C(=O)NOCCCCCC(=O)NO)cc1`, the inhibition result in data set [5] and in data set [9] was “Active” throughout. Besides, the selectivity ratio is 7 in data set [1] and 65 in [4]. The IC50 with Plasmodium falciparum [3] was 0.15 µM; with Plasmodium berghei, 1.36 µM; in the data set with HepG2, 9.76 µM. Also, the inhibition came to 9.3% in the data set on Plasmodium falciparum [7] and 62.4% in the data set on Plasmodium falciparum [8].

`Cc1ccccc1C(=O)NOCCCCCC(=O)NO`: the selectivity ratio in data set [1] worked out at 5; in data set [4], 11. Moreover, the figures for the IC50 with Plasmodium falciparum [3], in the data set on Plasmodium berghei and in the data set with HepG2 were 1.12 µM, 2.54 µM and 12.7 µM, respectively.

Take `CC(C)(C)c1ccc(C(=O)NOCCCCCC(=O)NO)cc1`: the inhibition entry in [5] and in [9] was “Active” in each case. In addition, the selectivity ratio in data set [1] was found to be 7; in data set [4] it was 139. For the same molecule, the IC50 was 0.09 µM in the data set with Plasmodium falciparum [3], 1.87 µM in the data set on Plasmodium berghei, greater than 120 µM with Plasmodium falciparum [2] and 12.5 µM with HepG2. The inhibition in the data set with Plasmodium falciparum [7] was determined as 48.3%; in the data set with Plasmodium falciparum [8], 68.6%.

`O=C(CCCCCONC(=O)c1ccc(F)cc1)NO`: the selectivity ratio amounted to 4 in data set [1] and 18 in [4]. Also, the IC50 in the data set with Plasmodium falciparum [3] came out at 0.58 µM; in the data set with Plasmodium berghei, 2.31 µM; in the data set on Plasmodium falciparum [2], 2 µM; with HepG2 it was 10.3 µM.

Turning to `CCCCCCOc1ccc(C(=O)NOCCCCCC(=O)NO)cc1`, the figures for the selectivity ratio in data set [1] and in [4] were greater than 6 and greater than 143, respectively. Further, the IC50 is 0.35 µM in the data set with Plasmodium falciparum [3], 7.91 µM with Plasmodium berghei and greater than 50 µM in the data set with HepG2.

`O=C(CCCCCONC(=O)c1ccc(C(F)(F)F)cc1)NO`: the selectivity ratio came out at 7 in [1] and 50 in data set [4]. Further, the IC50 with Plasmodium falciparum [3] stood at 0.26 µM; in the data set with Plasmodium berghei, 1.9 µM; with HepG2 it was 13 µM.

For `CCCCCOc1ccc(C(=O)NOCCCCCC(=O)NO)cc1`, the selectivity ratio in data set [1] was greater than 10; in data set [4], greater than 238. For the same molecule, the IC50 in the data set with Plasmodium falciparum [3] is 0.21 µM; in the data set on Plasmodium berghei, 5.14 µM; with HepG2, greater than 50 µM.

On to `CCCOc1ccccc1C(=O)NOCCCCCC(=O)NO`, for which the selectivity ratio came out at 17 in [1] and 34 in [4]. Moreover, the IC50 in the data set with Plasmodium falciparum [3] was 0.24 µM; with Plasmodium berghei, 0.48 µM; with HepG2 it was 8.12 µM.

As for `CCCCc1ccc(C(=O)NOCCCCCC(=O)NO)cc1`, the selectivity ratio was found to be 6 in data set [1] and 41 in [4]. The IC50 with Plasmodium falciparum [3] is 0.26 µM; with Plasmodium berghei, 1.79 µM; in the data set with Plasmodium falciparum [2], 5.3 µM; with HepG2 it was 10.8 µM.

Consider `CCCOc1ccc(C(=O)NOCCCCCC(=O)NO)cc1`, for which the selectivity ratio in data set [1] was determined as 3; in data set [4], 80. Also, the IC50 in the data set on Plasmodium falciparum [3] was determined as 0.21 µM; in the data set with Plasmodium berghei it was 5.29 µM; in the data set with HepG2, 16.9 µM.

Regarding `CC(C)c1ccc(C(=O)NOCCCCCC(=O)NO)cc1`, the inhibition entry in data set [5] and in data set [9] was “Active” throughout. Further, the selectivity ratio in data set [1] was 7; in data set [4], 73. The IC50 in the data set with Plasmodium falciparum [3] came out at 0.12 µM; in the data set with Plasmodium berghei it was 1.34 µM; in the data set on HepG2 it was 8.76 µM. The values for the inhibition with Plasmodium falciparum [7] and in the data set on Plasmodium falciparum [8] were 72.9% and 67.2%, respectively.

As for `CCCOc1cccc(C(=O)NOCCCCCC(=O)NO)c1`, the figures for the selectivity ratio in [1] and in data set [4] were 16 and 29, respectively. The figures for the IC50 in the data set with Plasmodium falciparum [3], with Plasmodium berghei and in the data set with HepG2 were 0.24 µM, 0.45 µM and 7.04 µM, respectively.

With `CCCCOc1ccc(C(=O)NOCCCCCC(=O)NO)cc1`, the inhibition result in [5] and in data set [9] was “Active” throughout. In addition, the figures for the selectivity ratio in data set [1] and in data set [4] were greater than 23 and greater than 294, respectively. Further, the values for the 50% inhibitory concentration (IC50) with Plasmodium falciparum [3], in the data set on Plasmodium berghei and in the data set on HepG2 were 0.17 µM, 2.14 µM and greater than 50 µM, respectively. The figures for the inhibition in the data set on Plasmodium falciparum [7] and in the data set on Plasmodium falciparum [8] were 50.3% and 72.1%, respectively.

In the case of `O=C(CCCCCONC(=O)c1ccco1)NO`, the selectivity ratio in data set [1] was 7; in [4], 13. For the same molecule, the IC50 in the data set on Plasmodium falciparum [3] was 0.62 µM; in the data set on Plasmodium berghei, 1.13 µM; in the data set on Plasmodium falciparum [2] it was 1 µM; in the data set with HepG2 it was 8.03 µM.
